Source: ChEMBL document CHEMBL5346944, “Development of a 2,4-Diaminothiazole Series for the Treatment of Human African Trypanosomiasis Highlights the Importance of Static-Cidal Screening of Analogues” (J Med Chem, 2023)
Activity calls are given as the source filed them. The rule behind the calls is not given here.

Key:
Trypanosoma brucei [1] = experiment: Antiparasitic activity against bloodstream-stage Trypanosoma brucei measured after 73 hrs by resazurin assay; assay type: functional, organism-based
[2] = Selectivity ratio of IC50 for inhibition of Trypanosoma brucei GSK3 to EC50 for antiparasitic activity against bloodstream-stage Trypanosoma brucei; assay type: toxicity
[3] = Metabolic stability in CD1 mouse liver microsomes assessed as intrinsic clearance by UPLC-MS/MS analysis; assay type: ADME
Procedure, shortened: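 Compound at 0.5 μM incubated with female CD1 mouse liver microsomes (0.5 mg mL-1, 50 mM potassium phosphate pH 7.4). Reaction started with excess NADPH. Aliquots taken at 0, 3, 6, 9, 15, 30 min and quenched in acetonitrile with internal standard, then analysed by UPLC-MS/MS.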

[4] = Antiproliferative activity against human MRC5 cells in presence of 5% Co2 incubated for 69 hrs followed by resazurin addition further incubated for 4 hrs; assay type: toxicity, cell-based
[5] = Selectivity index, ratio of EC50 for human MRC-5 cells to EC50 for bloodstream-form Trypanosoma brucei; assay type: toxicity; settings: read-out: Selectivity Index
Trypanosoma brucei [6] = experiment: Antiparasitic activity against bloodstream-form Trypanosoma brucei in presence of 5% Co2 incubated for 69 hrs followed by resazurin addition further incubated for 4 hrs; assay type: functional, organism-based
[7] = Kinetic aqueous solubility of the compound in DMSO by laser nephelometry; assay type: physicochemical; settings: read-out: Kinetic_solubility
[8] = Metabolic stability in human liver microsomes assessed as intrinsic clearance by UPLC-MS/MS analysis; assay type: ADME
[9] = Free Cmax in NMRI mouse at 50 mg/kg, ip by UPLC-MS/MS analysis; assay type: ADME, organism-based; settings: in vivo
[10] = Cmax in NMRI mouse at 50 mg/kg, ip by UPLC-MS/MS analysis; assay type: ADME, organism-based; set-up: dose 50 mg/kg, route ip; settings: in vivo
[11] = AUC in NMRI mouse at 50 mg/kg, ip by UPLC-MS/MS analysis; assay type: ADME, organism-based; set-up: dose 50 mg/kg, route ip; settings: in vivo
[12] = system: Trypanosoma brucei brucei; experiment: Antiparasitic activity against Trypanosoma brucei brucei S427 injected in NMRI mouse assessed as cure by measuring reduction in parasitemia at 100 mg/kg, for 4 days by stage I efficacy study; settings: time 4.0 day
[13] = Tmax in NMRI mouse at 50 mg/kg, ip by UPLC-MS/MS analysis; assay type: ADME, organism-based; settings: in vivo
[14] = AUC in Sprague-Dawley rat at 10 mg/kg, po by UPLC-MS/MS analysis; assay type: ADME, organism-based; set-up: dose 10 mg/kg, route po; settings: in vivo
Procedure, shortened: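 Oral gavage at 10 mg kg-1 free base in 10% DMSO/40% PEG400/50% water, 5 mL kg-1, to female NMRI mice (n = 3) or Sprague-Dawley rats. Blood drawn at 5, 15, 30 min and 1, 2, 4, 6, 8 h, mixed with two volumes of water, measured by UPLC-MS/MS. Parameters taken from the mean blood concentration–time curve.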

[15] = Free Cmax in NMRI mouse at 100 mg/kg, ip by UPLC-MS/MS analysis; assay type: ADME, organism-based; settings: in vivo
[16] = Free Cmax in Sprague-Dawley rat at 10 mg/kg, po by UPLC-MS/MS analysis; assay type: ADME, organism-based; settings: in vivo
[17] = system: Trypanosoma brucei brucei; experiment: Antiparasitic activity against Trypanosoma brucei brucei S427 injected in Sprague-Dawley rat assessed as cure by measuring reduction in parasitemia at 100 mg/kg, po twice daily for 4 days by stage I efficacy study; assay type: functional, organism-based; settings: time 4.0 day
[18] = Cmax in NMRI mouse at 100 mg/kg, ip by UPLC-MS/MS analysis; assay type: ADME, organism-based; set-up: dose 100 mg/kg, route ip; settings: in vivo

Compound | CLH [3] [mL/min/g] | EC50 at 69 h [4] [µM] | other results
CC(C)(C)C(=O)c1sc(NC2CCCCC2)nc1N | 2.5 | – | EC50 (Trypanosoma brucei [1]): 0.26 µM; Ratio IC50/EC50 [2]: 70
Nc1nc(Nc2ccc(F)c(F)c2)sc1C(=O)COC(CF)CF | – | 50 | –
Nc1nc(NC2CCCCC2)sc1C(=O)C1CCC1 | 21 | – | selectivity ratio [5]: 5
CC(OCC(=O)c1sc(Nc2cccc(OC(F)F)c2)nc1N)C(F)(F)F (stereo unspecified) | – | 50 | EC50 (Trypanosoma brucei [6]): 0.02 µM; selectivity ratio [5]: 2500; solubility kinetic [7]: > 100 µg/mL
CC(OCC(=O)c1sc(Nc2ccc(C(F)(F)F)nc2)nc1N)C(F)(F)F (stereo unspecified) | – | 50 | –
CC(C)OCCC(=O)c1sc(Nc2ccc(F)c(F)c2)nc1N | – | 50 | –
CC(C)C(=O)c1sc(NC2CCCCC2)nc1N | 0.5 | – | –
CCOCC(=O)c1sc(Nc2ccc(F)c(F)c2)nc1N | – | 50 | –
Nc1nc(NC2CCCCC2)sc1C(=O)c1ccc(F)cc1F | 6.5 | – | –
Nc1nc(NC2CCCCC2)sc1C(=O)c1ccc(C(F)(F)F)cc1 | 1.4 | – | –
Nc1nc(NC2CCCCC2)sc1C(=O)c1ccc(F)c(F)c1 | 12 | – | –
Nc1nc(NC2CCCCC2)sc1C(=O)C1CCCCC1 | 8.9 | – | –
COC(C)(C)C(=O)c1sc(NC2CCCCC2)nc1N | 3.8 | – | –
Nc1nc(NC2CCCC(O)C2)sc1C(=O)c1c(F)cccc1F (stereo unspecified) | 1.8 | – | –
Nc1nc(NC2CCCCC2)sc1C(=O)c1ccc(F)cc1 | 4.9 | – | –
O=C(c1cnc(NC2CCCCC2)s1)C1CCCCC1 | 15 | – | –
CC(C)(C)OCC(=O)c1sc(Nc2ccc(F)c(F)c2)nc1N | – | 50 | –
Nc1nc(NC2CCCCC2)sc1C(=O)c1ccccc1F | 9.7 | 2 | –
Nc1nc(NC2CCCCC2)sc1C(=O)c1c(Cl)cccc1Cl | 4.1 | – | –
Nc1nc(NC2CCCCC2)sc1C(=O)c1ccccc1C(F)(F)F | 14 | – | –
Nc1nc(NC2CCCCC2)sc1C(=O)c1ccncc1 | 4.1 | – | –
Nc1nc(NC2CCCCC2)sc1C(=O)c1cc(F)cc(F)c1 | 3.6 | – | –

More lines, main results first:

CLH [3] [mL/min/g] | Compound | EC50 at 69 h [4] [µM] | other results
9.3 | CC(C)OCC(=O)c1sc(Nc2ccc(F)c(F)c2)nc1N | 50 | –
8.1 | C[C@@H]1CN(CC(=O)c2sc(Nc3ccc(F)c(F)c3)nc2N)C[C@H](C)O1 | 50 | EC50 (Trypanosoma brucei [6]): 0.05 µM; selectivity ratio [5]: 1000
12 | Nc1nc(Nc2ccccc2)sc1C(=O)c1ccccc1 | – | CLH [8]: < 0.5 mL/min/g
5 | CC(OCC(=O)c1sc(Nc2ccc3c(c2)OC(F)(F)O3)nc1N)C(F)(F)F (stereo unspecified) | 50 | solubility kinetic [7]: > 100 µg/mL
1.2 | Nc1nc(Nc2ccc(F)c(F)c2)sc1C(=O)CCN1CCOCC1 | – | –
10.8 | CC(OCC(=O)c1sc(Nc2ccn(C)n2)nc1N)C(F)(F)F (stereo unspecified) | – | –
9 | Nc1nc(Nc2ccc(F)c(F)c2)sc1C(=O)COC1CCC1 | 50 | –
2.1 | Nc1nc(Nc2ccc(F)c(F)c2)sc1C(=O)CN1CCCC1 | – | –
7.4 | CC(OCC(=O)c1sc(Nc2ccc(F)c(F)c2)nc1N)C(F)(F)F (stereo unspecified) | 50 | –
8.8 | Nc1nc(Nc2ccc(F)c(F)c2)sc1C(=O)CN1C[C@H]2CC[C@@H](C1)O2 | 50 | –
5.2 | Nc1nc(Nc2ccc(F)c(F)c2)sc1C(=O)COC1CC(F)(F)C1(F)F (stereo unspecified) | – | –
6.1 | COC(C)(C)CC(=O)c1sc(Nc2ccc(F)c(F)c2)nc1N | 50 | –
26 | Nc1nc(Nc2ccc(F)c(F)c2)sc1C(=O)CN1CCCC1C(F)(F)F (stereo unspecified) | – | –
8 | CC(C)CC(=O)c1sc(Nc2ccc(F)cc2)nc1N | – | –
4.7 | Nc1nc(Nc2ccc(F)c(F)c2)sc1C(=O)CN1CCOCC1 | 50 | selectivity ratio [5]: 2000
7.3 | Nc1nc(Nc2ccccc2)sc1C(=O)c1ccc(F)cc1 | – | –
5.3 | CC(OCC(=O)c1sc(Nc2ccc(Cl)cc2)nc1N)C(F)(F)F (stereo unspecified) | 50 | solubility kinetic [7]: > 100 µg/mL
5.9 | CC(C)CC(=O)c1sc(Nc2ccc(F)c(F)c2)nc1N | – | CLH [8]: 3.2 mL/min/g
9 | COc1ccc(Nc2nc(N)c(C(=O)COC(C)C(F)(F)F)s2)cn1 (stereo unspecified) | 50 | solubility kinetic [7]: > 100 µg/mL
2.2 | CC(C)(O)CC(=O)c1sc(Nc2ccc(F)c(F)c2)nc1N | – | CLH [8]: < 0.5 mL/min/g; fCmax [9]: 2600 ng/mL; Cmax [10]: 18000 ng/mL; AUC [11]: 1900 µg·h/mL; Activity [12]: inactive; Tmax [13]: 30 min; AUC [14]: 470 µg·h/mL; fCmax [15]: 5200 ng/mL; fCmax [16]: 195 ng/mL; Activity [17]: inactive; Cmax [18]: 36000 ng/mL
33 | Nc1nc(Nc2ccc(F)c(F)c2)sc1C(=O)CN1CCCC(F)(F)C1 | – | –
4.1 | Nc1nc(Nc2ccc(F)c(F)c2)sc1C(=O)CN1C[C@@H]2C[C@H]1CO2 | 50 | –
5.2 | CC1CCCN1CC(=O)c1sc(Nc2ccc(F)c(F)c2)nc1N (stereo unspecified) | 50 | –
4.6 | CC(C)(C)CC(=O)c1sc(Nc2ccc(F)c(F)c2)nc1N | – | –
9.3 | Nc1nc(Nc2ccc(F)c(F)c2)sc1C(=O)CN1CCC(F)(F)CC1 | – | –
2.9 | Nc1nc(NC2CCCCC2)sc1C(=O)c1ccc(OC(F)F)cc1 | – | CLH [8]: 0.8 mL/min/g; selectivity ratio [5]: 267
7.7 | Nc1nc(Nc2ccc(F)c(F)c2)sc1C(=O)CN1CCCCC1 | – | –
2.3 | CC(OCC(=O)c1sc(Nc2ccc(C(F)(F)F)cc2)nc1N)C(F)(F)F (stereo unspecified) | – | solubility kinetic [7]: > 100 µg/mL
